Reference: ChEMBL document CHEMBL1821679, “Targeting the heat shock protein 90 dimer with dimeric inhibitors” (J Med Chem, 2011)
pIC50: −log10 of the molar value.

How the values were obtained:
Assay type in all cases: functional, cell-based
MCF7 = test: Antiproliferative activity against human MCF7 cells after 72 hrs by MTS/PMS assay; conditions: MCF7, 72 h
Method in brief: (§1)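 Cells grown in medium with non-essential amino acids, 2 mM L-glutamine, streptomycin, penicillin and 10% FBS at 37 °C, 5% CO2; seeded 2000/well, attached overnight. Test agent added over a concentration range in DMSO (1% final), 72 h exposure. Viable cells counted by MTS/PMS read-out against 1% DMSO wells as 100% proliferation. IC50 taken as mean ± SD of at least two separate experiments, each in triplicate.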

SK-BR-3 = test: Antiproliferative activity against human SKBR3 cells after 72 hrs by MTS/PMS assay; conditions: SK-BR-3, 72 h; method in brief: as §1
A549 = test: Antiproliferative activity against human A549 cells after 72 hrs by MTS/PMS assay; conditions: A549, 72 h; method in brief: as §1
[1] = Antiproliferative activity against human PC3MM2 cells after 72 hrs by MTS/PMS assay; conditions: PC3MM2, 72 h; method in brief: as §1

SMILES | pIC50 (MCF7) | pIC50 (SK-BR-3) | pIC50 (A549) | pIC50 [1]
Cc1c(OC2CCN(C)CC2)ccc2cc(NC(=O)CC/C=C\CCC(=O)Nc3cc4ccc(OC5CCN(C)CC5)c(C)c4oc3=O)c(=O)oc12 | 4.30 | < 4.00 | 4.11 | 4.48
Cc1c(OC2CCN(C)CC2)ccc2cc(NC(=O)CCCC/C=C/CCCCC(=O)Nc3cc4ccc(OC5CCN(C)CC5)c(C)c4oc3=O)c(=O)oc12 | 6.14 | 6.29 | – | –
COc1ccc(C(=O)Nc2cc3ccc(OC(C)=O)c(C)c3oc2=O)cc1-c1cc(C(=O)Nc2cc3ccc(OC(C)=O)c(C)c3oc2=O)ccc1OC | < 4.00 | 4.93 | – | –
COc1ccc(C(=O)Nc2cc3ccc(OC4CCN(C)CC4)c(C)c3oc2=O)cc1-c1cc(C(=O)Nc2cc3ccc(OC4CCN(C)CC4)c(C)c3oc2=O)ccc1OC | 4.85 | 5.30 | – | –
Cc1c(OC2CCN(C)CC2)ccc2cc(NC(=O)CCCCC(=O)Nc3cc4ccc(OC5CCN(C)CC5)c(C)c4oc3=O)c(=O)oc12 | 5.61 | 5.90 | – | –
CO[C@H]1[C@H](OC(=O)c2ccc(C)[nH]2)[C@H](O)[C@@H](Oc2ccc3c(O)c(NC(=O)c4c[nH]c(C(=O)Nc5c(O)c6ccc(O[C@H]7OC(C)(C)[C@@H](OC)[C@H](OC(=O)c8ccc(C)[nH]8)[C@@H]7O)c(C)c6oc5=O)c4C)c(=O)oc3c2C)OC1(C)C [COUMERMYCIN A1] | 5.06 | 5.30 | – | –

Second part, led by results:

pIC50 (MCF7) | pIC50 (SK-BR-3) | pIC50 (A549) | SMILES | pIC50 [1]
4.42 | 4.55 | – | COc1cc(C(=O)Nc2cc3ccc(O[C@@H]4OC(C)(C)[C@H](OC)[C@@H](O)[C@H]4O)c(C)c3oc2=O)cc(-c2cc(C(=O)Nc3cc4ccc(O[C@@H]5OC(C)(C)[C@H](OC)[C@@H](O)[C@H]5O)c(C)c4oc3=O)ccc2OC)c1 | –
4.27 | < 4.00 | – | CO[C@H]1[C@H](O)[C@H](O)[C@@H](Oc2ccc3cc(NC(=O)C/C=C/CC(=O)Nc4cc5ccc(O[C@H]6OC(C)(C)[C@@H](OC)[C@H](O)[C@@H]6O)c(C)c5oc4=O)c(=O)oc3c2C)OC1(C)C | –
3.77 | 3.98 | – | COc1cc2cc(NC(=O)C/C=C/CC(=O)Nc3cc4cc(OC)c(O[C@H]5OC(C)(C)[C@@H](OC)[C@H](O)[C@@H]5O)c(C)c4oc3=O)c(=O)oc2c(C)c1O[C@H]1OC(C)(C)[C@@H](OC)[C@H](O)[C@@H]1O | –
< 4.00 | < 4.00 | – | COc1c(O[C@H]2OC(C)(C)[C@@H](OC)[C@H](O)[C@@H]2O)ccc2cc(NC(=O)C/C=C/CC(=O)Nc3cc4ccc(O[C@H]5OC(C)(C)[C@@H](OC)[C@H](O)[C@@H]5O)c(OC)c4oc3=O)c(=O)oc12 | –
5.41 | 5.82 | – | CO[C@H]1[C@H](O)[C@H](O)[C@@H](Oc2ccc3cc(NC(=O)CC/C=C/CCC(=O)Nc4cc5ccc(O[C@H]6OC(C)(C)[C@@H](OC)[C@H](O)[C@@H]6O)c(C)c5oc4=O)c(=O)oc3c2C)OC1(C)C | –
< 4.00 | 4.28 | – | COc1c(O[C@H]2OC(C)(C)[C@@H](OC)[C@H](O)[C@@H]2O)ccc2cc(NC(=O)CC/C=C/CCC(=O)Nc3cc4ccc(O[C@H]5OC(C)(C)[C@@H](OC)[C@H](O)[C@@H]5O)c(OC)c4oc3=O)c(=O)oc12 | –
5.58 | 5.39 | – | COc1cc2cc(NC(=O)CC/C=C/CCC(=O)Nc3cc4cc(OC)c(O[C@H]5OC(C)(C)[C@@H](OC)[C@H](O)[C@@H]5O)c(C)c4oc3=O)c(=O)oc2c(C)c1O[C@H]1OC(C)(C)[C@@H](OC)[C@H](O)[C@@H]1O | –
5.90 | 6.07 | – | CO[C@@H]1[C@@H](O)[C@@H](O)[C@H](Oc2ccc3cc(NC(=O)c4cccc(-c5cccc(C(=O)Nc6cc7ccc(O[C@@H]8OC(C)(C)[C@H](OC)[C@@H](O)[C@H]8O)c(C)c7oc6=O)c5)c4)c(=O)oc3c2C)OC1(C)C | –
